Published values gathered from unrelated publications.
Protocols differ between the studies behind these lines.
Sample: plasma
Route: intravenous

SMILES | host | dose | setting | Vd [L/kg]
CCONC(=O)N1CCC[C@H](C(=O)NCc2nc(-c3ccc(C#N)cc3)cs2)C1 | male Sprague-Dawley rat | 1 mg/kg | – | 0.45
Cn1c(=O)c2[nH]cnc2n(C)c1=O | male Sprague-Dawley rat | 22.5 mg/kg | – | 1.52
Cc1cc(S(=O)(=O)N[C@H]2CC[C@H](CN3CCN(c4cccc(NC5CCC(=O)NC5=O)c4)CC3)CC2)ccc1Nc1ncc(C(F)(F)F)c(N2CCC[C@](C)(O)C2)n1 (stereo partly drawn) | rat | 2 mg/kg | – | 10
CC(=O)c1c(C)c2cnc(Nc3ccc(N4CCNCC4)cn3)nc2n(C2CCCC2)c1=O | male Sprague-Dawley rat | 5 mg/kg | – | 3.3
COCC(=O)N1CCC[C@H](C(=O)NCc2nc(-c3ccc(C#N)cc3)cs2)C1 | male Sprague-Dawley rat | 1 mg/kg | – | 0.18
C[C@H]1CN(c2ccc(C3CCC(=O)NC3=O)cc2F)CCN1CC12CCC(NS(=O)(=O)c3ccc(Nc4ncc(C(F)(F)F)c(N5CCC[C@](C)(O)C5)n4)c(F)c3)(CC1)CO2 (stereo partly drawn) | rat | 2 mg/kg | – | 4
C[C@H]1Oc2cc(cnc2N)-c2c(nn(C)c2C#N)CN(C)C(=O)c2ccc(F)cc21 | Sprague-Dawley rat | 1 mg/kg | single dose | 2
C[C@]1(O)CCCN(c2nc(Nc3ccc(S(=O)(=O)N[C@H]4CC[C@H](CN5CCN(c6ccc(C7CCC(=O)NC7=O)c(F)c6)CC5)CC4)cc3F)ncc2C(F)(F)F)C1 (stereo partly drawn) | rat | 2 mg/kg | – | 3
COc1ccc(-c2coc3cc(O)cc(O)c3c2=O)cc1 | rat | 2 mg/kg | – | 0.81
Cc1nc(Nc2ncc(C(=O)Nc3c(C)cccc3Cl)s2)cc(N2CCN(CCO)CC2)n1 | male Sprague-Dawley rat | 1 mg/kg | – | 2.8
NCCOCC(=O)N1CCC[C@H](C(=O)NCc2nc(-c3ccc(C(F)(F)F)cc3)cs2)C1 | male Sprague-Dawley rat | 1 mg/kg | – | 3.2
Cc1nc(Nc2ncc(C(=O)Nc3c(C)cccc3Cl)s2)cc(N2CC[C@H](O)C2)n1 | male Sprague-Dawley rat | 1 mg/kg | single dose | 0.9
Cc1cc(S(=O)(=O)N[C@H]2CC[C@H](N3CCN(CC4CCN(c5cccc6c5n(C)c(=O)n6C5CCC(=O)NC5=O)CC4)CC3)CC2)ccc1Nc1ncc(C(F)(F)F)c(N2CCC[C@](C)(O)C2)n1 (stereo partly drawn) | rat | 2 mg/kg | – | 10
Cc1nc(Nc2ncc(C(=O)Nc3c(C)cccc3Cl)s2)cc(N2CC[C@@H](N)C2)n1 | male Sprague-Dawley rat | 1 mg/kg | – | 32.8
C[C@H]1CN(CC2CCN(c3ccc(C4CCC(=O)NC4=O)cc3F)CC2)CC[C@H]1NS(=O)(=O)c1ccc(Nc2ncc(C(F)(F)F)c(N3CCC[C@](C)(O)C3)n2)c(F)c1 (stereo partly drawn) | rat | 2 mg/kg | – | 7
